Many of the other results were omitted from the sample, so hits are more common in it than they were.
INS promoter act: TRM-6 insulin promoter activation; TRM-6 cells, insulin promoter eGFP reporter, imaging; plate-scaled: unstimulated 0, stimulated control 100; actives 0.81% (n = 130,000); activation, % at 2 µM;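 active = activation at 2 µM above a set limit, confirmed on inspection of the cell images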;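 note: share of cells whose green reporter signal exceeds an intensity cutoff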
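System – human fetal islet-derived TRM-6 cells with tamoxifen-inducible insulin promoter–eGFP reporter · Amount – 1,000 cells per well · Schedule – overnight tamoxifen, then two-day compound incubation at 37 °C · Detection – high-content imaging of fixed cells with Hoechst nuclear stain · Read-out – percent cells above green-intensity threshold, converted to percent activation versus plate controls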
Starred values were filed as active, the others as inactive.

SMILES | INS promoter act
Cc1sc(-c2ccncc2)nc1OC(=O)c1ccccc1 | 4
c1ccc(-c2cc(-c3ccccc3)n3ncnc3n2)cc1 | -69
COCCN1Cc2cccc(C(=O)NC(C)CCc3ccco3)c2C1=O (configuration not stated) | 0
O=C(c1cc2cc(Cl)ccc2oc1=O)N1CCCC1 | 294
CN(C)S(=O)(=O)Oc1cccc(C(=O)Nc2ccc([N+](=O)[O-])cc2)c1 | 7
Cc1cccc(NC(=O)/C(C#N)=C/c2ccc(Sc3ccccc3)o2)c1C | -100
COCCn1c(C)cc(C(=O)CN2CCCCC2)c1C | 7
O=C(O)CSCCOc1ccc(OCCSCC(=O)O)cc1 | -7
Cc1ccc(C2C3=C(CCCC3=O)N=C3c4ccccc4C(=O)C32)cc1 (configuration not stated) | 0
CCN(CC)c1ccc(C=C2C(=O)OC(c3ccccc3)OC2=O)cc1 (configuration not stated) | 312*
Nc1nonc1C(=O)NCCNS(=O)(=O)c1ccc(F)cc1 | 8
CC(=O)c1cccc(NC(=O)c2nccnc2C(=O)O)c1 | -71
CC(C)CCN1CCNC(=O)C1CC(=O)Nc1ccc(F)cc1 (configuration not stated) | 186*
Cc1ncc(CSc2nnnn2-c2ccccc2)c(N)n1 | 219
Cc1cc(-c2ccccc2)n2nc(C)c(C#N)c2n1 | -3
O=C(c1ccc(-c2ccccc2)cc1)N1CCCC1 | 10
Cc1cc(NC(=O)CCC(=O)N(Cc2cccs2)C(C(=O)NC2CCCC2)c2cccnc2)no1 (configuration not stated) | -3
CCOC(=O)C1CCCN(CCC(=O)Nc2ccc(C)cc2)C1 (configuration not stated) | 528*
CCOC(=O)c1cc(C)n(CCCN2CCOCC2)c1C | 86*
CC(=O)NC(Cc1ccc(C)cc1)C(=O)NC1CCN(c2ncccc2[N+](=O)[O-])CC1 (configuration not stated) | -3
Cc1ccc(C(=O)NNC(=O)CSc2nnc(-c3ccncc3)n2-c2ccc(C)cc2)cc1 | 0
Cc1ccc(-c2ccc(CCC(=O)O)n2-c2ccc(O)cc2)cc1 | -9
CC(Oc1cc(Cl)ccc1Cl)C(=O)N/N=C\c1ccnn1C (configuration not stated) | 7
Cc1cc(NS(=O)(=O)c2ccc(NC(=O)CCCOc3ccc(Cl)cc3)cc2)no1 | 127*
CCNC(=O)c1ccc2c(c1)C1C3CCC(C3)C1C(c1ccccc1)N2 (configuration not stated) | 8
SMILES | INS promoter act
CCc1ccccc1N(CC(=O)NCc1ccco1)C(=O)c1snc(C(N)=O)c1N | 164*
CC(C)CN(CC(C)C)C(=O)Nc1ccccc1F | 178
CNC(=S)/N=C(/Nc1ccccc1)c1ccccc1 | 122
Cc1ccc(NC(=O)CSCC(=O)Nc2ncc3c(n2)CC(c2ccco2)CC3=O)cc1 (configuration not stated) | 3
Cc1ccc(Cn2nc(C)c(NC(=O)C3(C)CC3(Br)Br)c2C)cc1 (configuration not stated) | 0
CC(=O)Nc1ccc(S(=O)(=O)n2cnc3ccccc32)cc1 | 9
Cc1ccc2cc(CCNC(=O)Cc3cccs3)c(=O)[nH]c2c1 | 202
CC1=CC(C)(C)N(C(=O)Nc2ccccc2)c2ccccc21 | 0
O=S(=O)(/N=C(/Nc1ccccn1)c1ccccc1)c1ccccc1 | 196*
CC1CCCCN1C(=O)c1ccc(NC(=O)c2ccccc2Cl)cc1 (configuration not stated) | -2
CCOc1ccccc1C(=O)n1nc(C)cc1C | 3
CCN(CC)C1=CC2=CC(=C(C#N)C#N)CCC2CC1 (configuration not stated) | 525*
CC(=O)N(C)c1ccc(NC(=O)c2ccco2)cc1 | -3
Cc1ccc(/C=C/C(=O)Nc2cc(=O)n(C)c(=O)n2C)o1 | 9
O=c1c2cnn(-c3ccccc3Cl)c2ncn1Cc1cccnc1 | 0
CC1CN(C(=O)C2CCCC2)C(C)CN1C(=O)C1CCCC1 (configuration not stated) | 131
Nc1ccc(C#Cc2ccccc2)cc1 | 207*
N#C/C(=C/c1ccc(N2CCCCC2)o1)C(=O)Nc1ccc2ccccc2c1 | 186
CCN1C(=O)/C(=C\N2CCCc3ccccc32)SC1=S | -7
COc1cccc(NC(=O)C2C3C=CC4(O3)C2C(=O)N(C(C)C)C4C(=O)NC2CCCCC2C)c1 (configuration not stated) | -29
NC(=S)NNC(=O)C12CC3CC(CC(C3)C1)C2 | 8
CS(=O)(=O)c1ccc(-c2nnn(CC(N)=O)n2)cc1 | 0
Nc1cc2c(cc1C(=O)c1ccc(Cl)cc1)OCCO2 | -76
Cn1c(-c2cccs2)[n+](C)c2ccccc21 | 9
O=C(c1ccc(Cl)c(S(=O)(=O)N2CCOCC2)c1)N1CCN(Cc2ccccc2)CC1 | 310
SMILES | INS promoter act
O=C(CSc1nnc(-c2ccco2)n1Cc1ccccc1)c1ccc(F)cc1 | 4
O=C(CSc1ncn[nH]1)NCCC(c1ccccc1)c1ccccc1 | 85*
CC(C)c1ccc(NC2(C#N)C(=O)Nc3ccccc32)cc1 (configuration not stated) | 81*
CC1=C(C(=O)Nc2ccc(F)cc2)C(c2ccc(C)o2)C2=C(CC(C)(C)CC2=O)N1 (configuration not stated) | 296
CCCCNC(=O)CSc1nc2ccsc2c(=O)n1C1CCN(C(=O)OCC)CC1 | 0
NC(=O)C1CCN(C2CC(=O)N(c3ccc(F)c(Cl)c3)C2=O)CC1 (configuration not stated) | 86*
Cc1cc(=O)oc2cc(OCC(=O)c3ccc4c(c3)NC(=O)CO4)ccc12 | 0
COc1ccc(CNC(=O)CSc2ncnc3ccccc23)cc1OC | -9
COc1cccc(N2CCN(CC(=O)NC(=O)NCc3ccco3)CC2)c1 | -8
C=CCn1cc(C(=O)OC)c(=O)c2cc(S(=O)(=O)N3CCC(C)CC3)ccc21 | 0
Fc1ccc(-c2nc3nc4ccccc4nc3n2Cc2ccco2)cc1 | -8
CC1CCCC(NC(=O)CCNS(=O)(=O)c2ccc(Br)cc2)C1C (configuration not stated) | 114
O=C1CCC(C(=O)Nc2cccc(S(=O)(=O)N3CCOCC3)c2)N1 (configuration not stated) | 0
O=C(c1cc2sccc2n1Cc1ccccc1)N1CCc2ccccc21 | 0
O=c1cc(O)nc(SCc2ccccc2)n1-c1ccc(F)cc1 | 0
CC(=O)Nc1ccc(NC(=O)C(C)O/N=C/c2cccc([N+](=O)[O-])c2)cc1 (configuration not stated) | -8
CCOC(=O)c1c(C)[nH]c(C)c1C(=O)COC(=O)c1ccc(OC)c(OC)c1 | 8
CCOC(=O)C(C)Sc1ncnc2c1nnn2-c1ccc(F)cc1 (configuration not stated) | -9
Cc1ccc(S(=O)(=O)N(C)C)cc1NC(=O)COC(=O)c1ccc2c(c1)OCO2 | 103
Cc1ccc(-n2nc(C)c(Sc3ccccc3[N+](=O)[O-])c2N)cc1 | -6
c1ccc(-n2nnnc2OCCOc2nnnn2-c2ccccc2)cc1 | 154
Cc1ccc(S(=O)(=O)N(C)C)cc1NC(=S)NC(=O)C12CC3CC(CC(C3)C1)C2 | 388*
Cc1cccc2cc3c(N)c(C(=O)N4CCc5ccccc54)sc3nc12 | 233*
CC(=O)N(C)c1ccc(OCC(O)Cn2c3ccc(Cl)cc3c3cc(Cl)ccc32)cc1 (configuration not stated) | 4
CC1=C(C(=O)Nc2ccccn2)C(c2ccc(Cl)cc2Cl)NC(=S)N1 (configuration not stated) | 8
SMILES | INS promoter act
COc1ccc(/C=N/n2c(N)nc3ccccc32)cc1OC | -75
O=C(COC(=O)CCNS(=O)(=O)c1ccc2c(c1)OCCO2)NC1CCCc2ccccc21 (configuration not stated) | 9
CC(NC(=O)C(=O)N/N=C/c1ccccc1)c1ccccc1 (configuration not stated) | 0
CCc1ccc(S(=O)(=O)/N=C2/C=C(Sc3ncn[nH]3)C(=O)c3ccccc32)cc1 | 169
CCOC(=O)c1cccc(NC(=O)c2ccc(N(C)C)cc2)c1 | -7
CSCC[C@H](NC(=O)CCn1nnc2ccccc2c1=O)C(=O)O | 150*
COC(=O)c1cn(NC(=O)c2ccc(OC)c(OC)c2)c(=O)c2ccccc12 | 7
